Experimental data pooled from the literature.
Each line is one published result; the experiments were not run side by side.
ABL1: Tyrosine-protein kinase ABL1 (ABL1, Homo sapiens, UniProt P00519)

C#Cc1n[nH]c2c(-c3cn(C(C)c4ccccn4)c(=O)[nH]c3=O)cc(F)cc12 (centres unmarked)
inhibition (ABL1; enzyme activity, inhibitor; 1 µM): -8.5%

CC(C)(C)c1cc(C=C(C#N)C#N)cc(Br)c1O
remaining activity (ABL1; enzyme activity, inhibitor; 0.5 µM): 59.8%

N#CC1(c2ccccn2)CCN(Cc2cc(C(=O)O)c(=O)n3ccccc23)CC1
remaining binding (Tyrosine-protein kinase ABL1, phosphorylated (ABL1, Homo sapiens, UniProt P00519, H396P); cell-free assay, competition with immobilised ligand; 1 µM): 91%

Cn1cc(-c2cc(F)cc(N3CCn4c(cc5c4CCCC5)C3=O)c2CO)cc(Nc2ccc(N3CCN(C4COC4)CC3)cn2)c1=O
inhibition (ABL1; enzyme activity, inhibitor; 0.1 µM): -1%

O=C(Nc1cccnn1)N1CCN([C@@H]2CCOc3cc(C(F)(F)F)ccc32)CC1
inhibition (ABL1; enzyme activity, inhibitor; 20 µM): -3%

Cn1cncc1[C@@](O)(COc1ccc(C#N)cc1-c1ccc(OC(F)(F)F)cc1)c1ccc(C#N)cc1
remaining binding (Tyrosine-protein kinase ABL1, non-phosphorylated (ABL1, Homo sapiens, UniProt P00519, Q252H); cell-free assay, competition with immobilised ligand; 1 µM): 76%

Cc1nn(C)cc1-c1nc2c(N3CCN(Cc4ccc(Cl)cc4)CC3)c(Cl)cnc2[nH]1
remaining binding (Tyrosine-protein kinase ABL1, phosphorylated (ABL1, Homo sapiens, UniProt P00519); binding, competition with immobilised ligand; 1 µM): 100%

Nc1ncc(-c2nc(N3CCOCC3)nc(N3CCOCC3)n2)c(C(F)F)n1
remaining binding (Tyrosine-protein kinase ABL1, non-phosphorylated (ABL1, Homo sapiens, UniProt P00519, T315I); binding, competition with immobilised ligand; 10 µM): 89%
